Source: ChEMBL document CHEMBL4342424, “A synthetic 2,3-diarylindole induces microtubule destabilization and G2/M cell cycle arrest in lung cancer cells” (Bioorg Med Chem Lett, 2020)
Each block holds one compound with its values, some of them ahead of it. Active and inactive are the calls of the source. No cut-off for these calls is given here.

Assays:
[1] = target: T1, Tubulin (Sus scrofa) (UniProt P02554+P02550); assay: Induction of porcine brain tubulin polymerization at 10 uM
[2] = tested on: A549; assay: Antiproliferative activity against human A549 cells assessed as reduction in cell viability after 72 hrs by MTT assay; type: functional, cell-based; conditions: A549, 72 h
[3] = target: T1, Tubulin (Sus scrofa); assay: Inhibition of porcine brain tubulin polymerization at 10 uM
[4] = tested on: A549; assay: Induction of cell cycle arrest in human A549 cells assessed as accumulation at G0/G1 phase at 2.5 uM incubated for 24 hrs by Muse cell analyzer based flow cytometry (reference value: 63.9%); type: functional
[5] = tested on: A549; assay: Induction of cell cycle arrest in human A549 cells assessed as accumulation at S phase at 2.5 uM incubated for 24 hrs by Muse cell analyzer based flow cytometry (reference value: 8%); type: functional
[6] = tested on: A549; assay: Induction of cell cycle arrest in human A549 cells assessed as accumulation at G2/M phase at 2.5 uM incubated for 24 hrs by Muse cell analyzer based flow cytometry (reference value: 22.3 to 24%); type: functional
[7] = tested on: A549; assay: Induction of cell cycle arrest in human A549 cells assessed as accumulation at G0/G1 phase at 5 uM incubated for 24 hrs by Muse cell analyzer based flow cytometry (reference value: 63.9%); type: functional
[8] = tested on: A549; assay: Induction of cell cycle arrest in human A549 cells assessed as accumulation at S phase at 5 uM incubated for 24 hrs by Muse cell analyzer based flow cytometry (reference value: 8%); type: functional
[9] = tested on: A549; assay: Induction of cell cycle arrest in human A549 cells assessed as accumulation at G2/M phase at 5 uM incubated for 24 hrs by Muse cell analyzer based flow cytometry (reference value: 22.3 to 24%); type: functional
[10] = tested on: A549; assay: Induction of cell cycle arrest in human A549 cells assessed as increase in accumulation at G2/M phase incubated for 24 hrs by Muse cell analyzer based flow cytometry; type: functional
[11] = tested on: A549; assay: Cytotoxicity against human A549 cells assessed as change in cell morphology incubated for 48 hrs; type: functional, cell-based
[12] = Drug uptake in nucleus of human A549 cells at 250 uM incubated for 3 hrs by Hoechst 33342 staining based confocal laser microscopic method; type: ADME, subcellular; conditions: a549, 3 h
Method in brief: (§1)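 Live A549 cells were incubated for 3 h with the FITC-linked conjugate at 250 μM, then stained with Hoechst 33342 nuclear dye at 0.1 for 5 min. Live-cell confocal laser microscopy located the green signal in the cytoplasm or nucleus.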

[13] = Drug uptake in cytoplasm of human A549 cells at 250 uM incubated for 3 hrs by Hoechst 33342 staining based confocal laser microscopic method; type: ADME, subcellular; conditions: a549, 3 h; method in brief: as §1
[14] = tested on: A549; assay: Induction of cell cycle arrest in human A549 cells assessed as accumulation at G2/M phase at 200 uM incubated for 24 hrs by Muse cell analyzer based flow cytometry (reference value: 16.2%); type: functional

T1 sequence (P02550 whole entry, looked up): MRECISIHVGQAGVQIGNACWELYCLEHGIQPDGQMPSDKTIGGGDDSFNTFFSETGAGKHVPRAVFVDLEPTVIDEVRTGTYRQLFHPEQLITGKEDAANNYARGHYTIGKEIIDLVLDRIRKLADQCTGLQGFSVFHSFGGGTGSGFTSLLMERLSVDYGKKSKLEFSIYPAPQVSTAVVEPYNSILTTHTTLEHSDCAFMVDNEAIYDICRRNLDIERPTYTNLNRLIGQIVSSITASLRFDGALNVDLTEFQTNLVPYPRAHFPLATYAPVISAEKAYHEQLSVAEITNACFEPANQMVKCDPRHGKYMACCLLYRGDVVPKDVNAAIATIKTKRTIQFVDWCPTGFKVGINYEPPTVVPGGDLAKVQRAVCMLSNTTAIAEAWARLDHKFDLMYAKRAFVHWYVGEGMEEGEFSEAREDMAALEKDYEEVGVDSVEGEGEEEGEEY
T1 sequence (P02554 whole entry, looked up): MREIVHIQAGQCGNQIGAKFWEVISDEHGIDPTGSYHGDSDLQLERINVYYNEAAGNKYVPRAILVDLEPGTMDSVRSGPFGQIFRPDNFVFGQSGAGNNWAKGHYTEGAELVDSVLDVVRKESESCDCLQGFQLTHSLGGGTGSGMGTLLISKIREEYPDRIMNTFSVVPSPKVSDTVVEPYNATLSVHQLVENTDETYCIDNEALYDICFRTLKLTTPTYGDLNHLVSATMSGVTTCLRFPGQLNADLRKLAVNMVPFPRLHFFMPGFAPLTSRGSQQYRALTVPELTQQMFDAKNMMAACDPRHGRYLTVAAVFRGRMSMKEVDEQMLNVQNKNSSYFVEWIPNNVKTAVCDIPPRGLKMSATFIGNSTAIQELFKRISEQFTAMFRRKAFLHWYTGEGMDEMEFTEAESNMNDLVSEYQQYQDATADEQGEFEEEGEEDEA

Structure (SMILES): CC(=O)O[C@H]1C(=O)[C@@]2(C)[C@H]([C@H](OC(=O)c3ccccc3)[C@]3(O)C[C@H](OC(=O)[C@H](O)[C@@H](NC(=O)c4ccccc4)c4ccccc4)C(C)=C1C3(C)C)[C@]1(OC(C)=O)CO[C@@H]1C[C@@H]2O
Activity [1]: Active

Structure (SMILES): COC(=O)c1ccc(-c2c(-c3ccccc3)[nH]c3ccccc23)cc1
inhibition [3]: Active | Activity [4]: 40.9% | Activity [5]: 9.5% | Activity [6]: 41.4 - 42.8% | Activity [7]: 10.2% | Activity [8]: 7.5% | Activity [9]: 70 - 71% | Activity [10]: Dose-dependent effect

Structure (SMILES): O=C(OCCOCCOCCO)c1ccc(-c2[nH]c3ccccc3c2-c2ccccc2)cc1
IC50 [2]: 29.5 µM

Structure (SMILES): COC(=O)c1ccc(-c2c(-c3ccccc3)n(CCOCCOCCO)c3ccccc23)cc1
IC50 [2]: 30.8 µM

Now from value to compound, other results behind:

IC50 [2]: 41.3 µM
Structure (SMILES): COC(=O)c1ccc(-c2c(-c3ccccc3)c3ccccc3n2CCOCCOCCO)cc1

IC50 [2]: 10.2 µM
Structure (SMILES): O=C(OCCOCCOCCO)c1ccc(-c2c(-c3ccccc3)[nH]c3ccccc23)cc1
Activity [11]: Active

Drug uptake [12]: Not Active | IC50 [2]: 238 µM | Drug uptake [13]: Active
Structure (SMILES): O=C(OCCOCCOCCOCCOCCOCCNC(=S)Nc1ccc(-c2c3ccc(=O)cc-3oc3cc(O)ccc23)c(C(=O)O)c1)c1ccc(-c2c(-c3ccccc3)[nH]c3ccccc23)cc1
Activity [14]: 53.3%
